From ChEMBL document CHEMBL1123467, “Comparison of the chemical reactivities and antineoplastic activities of alpha,beta-, alpha,beta'-, beta,beta'-, and alpha,alpha'-bis[[[(2-propylamino)carbonyl]oxy]methyl]-substituted pyrroles” (1986) come the findings set out here.

The subject of test [1] is P388. Nature of the test: Compound was tested in vivo for the antitumor activity against P388 lymphocytic leukemia at dose level of 120 mg/kg. In kind it is functional, Mus musculus.
Test [2] has as its system P388. Nature of the test: Compound was tested for the antitumor activity against P388 lymphocytic leukemia at dose level of 60 mg/kg. In kind it is functional, Mus musculus.
Test [3] relates to P388. Nature of the test: Compound was tested for the antitumor activity against P388 lymphocytic leukemia at dose level of 40 mg/kg; 6/6. Type of test: functional, Mus musculus.
In test [4] the test system is P388. In words: Compound was tested in vivo for its antitumor activity against P388 lymphocytic leukemia at dose level of 40 mg/kg. Type of test: functional, Mus musculus.
Test [5] deals with P388. Nature of the test: Compound was tested in vivo for its antitumor activity against P388 lymphocytic leukemia at dose level of 60 mg/kg. Type of test: functional, Mus musculus.
Test [6] in a line: Pseudo-first order rate constant for the reaction with 4-(p-Nitrobenzyl)pyridine. The gist of the method:
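Alkylating ability was measured against 4-(p-nitrobenzyl)pyridine (NBP), with 0.2 µmol alkylating agent and 240 µmol NBP as starting amounts. At timed points the mixture was diluted with acetone, mixed 3 s, and read at once at 570 nm. The blank was NBP, water, absolute ethanol, base solution and acetone. k' = slope of E570 vs time. Competing hydrolysis was assumed minor and neglected in the initial phase.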

The test system of test [7] is P388. In words: Compound was tested in vivo for the antitumor activity against P388 lymphocytic leukemia at dose level of 40 mg/kg. Type of test: functional, Mus musculus.
Test [8] deals with P388. Nature of the test: Compound was tested in vivo for its antitumor activity against P388 lymphocytic leukemia at dose level of 240 mg/kg; Toxic dose. Further details: dose 240 mg/kg. In kind it is functional, organism-based. The conditions noted are these: Mus musculus.
Test [9] relates to P388. In words: Compound was tested in vivo for the antitumor activity against P388 lymphocytic leukemia at dose level of 20 mg/kg. In kind it is functional, Mus musculus.
The subject of test [10] is P388. Nature of the test: Compound was tested for the antitumor activity against P388 lymphocytic leukemia at dose level of 40 mg/kg. Type of test: functional, Mus musculus.
The test system of test [11] is P388. Nature of the test: Compound was tested for the antitumor activity against P388 lymphocytic leukemia at dose level of 240 mg/kg; 6/6. Type of test: functional, Mus musculus.
For test [12], the system named is P388. In words: Compound was tested for the antitumor activity against P388 lymphocytic leukemia at dose level of 60 mg/kg; 6/6. In kind it is functional, Mus musculus.
In test [13] the test system is P388. In words: Compound was tested for the antitumor activity against P388 lymphocytic leukemia at dose level of 20 mg/kg. Type of test: functional, Mus musculus.
Test [14] relates to P388. In words: Compound was tested for the antitumor activity against P388 lymphocytic leukemia at dose level of 20 mg/kg; 6/6. Type of test: functional, Mus musculus.
Test [15] has as its system P388. Nature of the test: Compound was tested in vivo for the antitumor activity against P388 lymphocytic leukemia at dose level of 60 mg/kg. In kind it is functional, Mus musculus.
The test system of test [16] is P388. Nature of the test: Compound was tested in vivo for its antitumor activity against P388 lymphocytic leukemia at dose level of 20 mg/kg. Type of test: functional, Mus musculus.
The test system of test [17] is P388. Nature of the test: Compound was tested for the antitumor activity against P388 lymphocytic leukemia at dose level of 120 mg/kg; 6/6. In kind it is functional, Mus musculus.
Test [18] concerns P388. In words: Compound was tested for the antitumor activity against P388 lymphocytic leukemia at dose level of 240 mg/kg. In kind it is functional, Mus musculus.
Test [19] relates to P388. In words: Compound was tested in vivo for its antitumor activity against P388 lymphocytic leukemia at dose level of 120 mg/kg; Toxic dose. The settings on record: Mus musculus. On the set-up: dose 120 mg/kg. In kind it is functional, organism-based.
For test [20], the system named is P388. In words: Compound was tested for the antitumor activity against P388 lymphocytic leukemia at dose level of 120 mg/kg. Type of test: functional, Mus musculus.
The test system of test [21] is P388. Nature of the test: Compound was tested in vivo for its antitumor activity against P388 lymphocytic leukemia at dose level of 120 mg/kg. Type of test: functional, Mus musculus.
For test [22], the system named is P388. Nature of the test: Compound was tested in vivo for its antitumor activity against P388 lymphocytic leukemia at dose level of 240 mg/kg. In kind it is functional, Mus musculus.
For test [23], the system named is P388. Nature of the test: Compound was tested in vivo for the antitumor activity against P388 lymphocytic leukemia at dose level of 240 mg/kg. In kind it is functional, Mus musculus.
In test [24] the test system is P388. In words: Compound was tested for the antitumor activity against P388 lymphocytic leukemia at dose level of 30 mg/kg. In kind it is functional, Mus musculus.
The subject of test [25] is P388. Nature of the test: Compound was tested in vivo for its antitumor activity against P388 lymphocytic leukemia at dose level of 30 mg/kg. In kind it is functional, Mus musculus.
Test [26] relates to P388. Nature of the test: Compound was tested in vivo for the antitumor activity against P388 lymphocytic leukemia at dose level of 30 mg/kg. In kind it is functional, Mus musculus.
In test [27] the test system is P388. In words: Compound was tested for the antitumor activity against P388 lymphocytic leukemia at dose level of 15 mg/kg; 6/6. In kind it is functional, Mus musculus.
Test [28] in a line: Compound was tested for the antitumor activity against solid tumor models at dose level of 100 mg/kg (LOX assay). In kind it is functional, Homo sapiens.
A short description of test [29]: Compound was tested in vivo for the antitumor activity against solid tumor models at dose level of 100 mg/kg (LOX assay). In kind it is functional, Homo sapiens.
Test [30] deals with P388. In words: Compound was tested for the antitumor activity against P388 lymphocytic leukemia at dose level of 30 mg/kg; 6/6. In kind it is functional, Mus musculus.
The test system of test [31] is M5076. Nature of the test: Compound was tested in vivo for the antitumor activity against solid tumor models at dose level of 50 mg/kg (M5076 assay). Type of test: functional.
Test [32] has as its system P388. Nature of the test: Compound was tested for the antitumor activity against P388 lymphocytic leukemia at dose level of 15 mg/kg. Type of test: functional, Mus musculus.
For test [33], the system named is P388. In words: Compound was tested in vivo for the antitumor activity against P388 lymphocytic leukemia at dose level of 15 mg/kg. Type of test: functional, Mus musculus.
Test [34] deals with M5076. In words: Compound was tested for the antitumor activity against solid tumor models at dose level of 50 mg/kg (M5076 assay). In kind it is functional.
Test [35] has as its system P388. In words: Compound was tested in vivo for its antitumor activity against P388 lymphocytic leukemia and at dose level of 120 mg/kg; Toxic dose. Type of test: functional, organism-based. On the set-up: dose 120 mg/kg. The conditions noted are these: Mus musculus.
Test [36] has as its system Homo sapiens. Nature of the test: Compound was tested in vivo for the antitumor activity against solid tumor models at dose level of 200 mg/kg (MX-1 assay). Type of test: functional.
The test system of test [37] is P388. Nature of the test: Compound was tested for the antitumor activity against P388 lymphocytic leukemia at dose level of 240 mg/kg; 0/6. Type of test: functional, Mus musculus.
Test [38] has as its system Homo sapiens. In words: Compound was tested for the antitumor activity against solid tumor models at t dose level of 200 mg/kg (MX-1 assay). In kind it is functional.
Test [39] deals with P388. In words: Compound was tested in vivo for its antitumor activity against P388 lymphocytic leukemia at dose level of 15 mg/kg. Type of test: functional, Mus musculus.
Test [40] concerns P388. In words: Compound was tested for the antitumor activity against P388 lymphocytic leukemia at dose level of 120 mg/kg; 5/6. Type of test: functional, Mus musculus.
The subject of test [41] is Homo sapiens. In words: Compound was tested in vivo for the antitumor activity against solid tumor models at dose level of 800 mg/kg (MX-1 assay). In kind it is functional.
Test [42] relates to M5076. Nature of the test: Compound was tested for the antitumor activity against solid tumor models at dose level of 800 mg/kg (M5076 assay). Type of test: functional.
The nature of test [43]: Compound was tested in vivo for the antitumor activity against solid tumor models at dose level of 400 mg/kg (LOX assay). Type of test: functional, Homo sapiens.
The test system of test [44] is M5076. Nature of the test: Compound was tested in vivo for the antitumor activity against solid tumor models at dose level of 800 mg/kg (M5076 assay). Type of test: functional, Homo sapiens.
For test [45], the system named is Homo sapiens. Nature of the test: Compound was tested for the antitumor activity against solid tumor models at t dose level of 800 mg/kg (MX-1 assay). Type of test: functional.
Test [46] is described as follows: Compound was tested for the antitumor activity against solid tumor models at dose level of 400 mg/kg (LOX assay). In kind it is functional, Homo sapiens.

Where “and” joins values, the source holds several entries; their conditions need not be identical. Equal values may be shown once.

With `CC(C)NC(=O)OCc1c(COC(=O)NC(C)C)c(-c2ccccc2)n(C)c1-c1ccccc1`, the T/C with P388 [1] is 94%; in the test on P388 [7], 168%; in the test on P388 [9] it was 137% and 205%; in the test with P388 [15], 209%. Besides, the Weight difference in the test with P388 [2] was -2.2 g; in the test on P388 [10], -1.6 g; in the test with P388 [13], -0.1 g; in the test on P388 [18], -5.5 g; with P388 [20], -4.4 g. Moreover, the TDS in the test on P388 [3], in the test with P388 [11], with P388 [12], with P388 [14] and in the test on P388 [17] was 6 throughout. The KE in the test with P388 [4] is 2.85; in the test with P388 [5] it was 6.43; with P388 [8], “Toxic”; with P388 [16], 0.08; in the test on P388 [19] it was “Toxic”. For the same molecule, the K' in [6] worked out at 0.00498 abs/time.
As to `CC(C)NC(=O)OCc1c(-c2ccccc2)c(-c2ccccc2)c(COC(=O)NC(C)C)n1C`, the T/C came to 98% in the test on P388 [1], 107% in the test on P388 [15] and 101% in the test with P388 [23]. The KE with P388 [21] was -1.56; with P388 [5], -1.44; in the test on P388 [22] it was -1.51. Also, the TDS ratio with P388 [2], with P388 [18] and in the test on P388 [20] was 6 each time. Further, the Weight difference is listed as 0 g in the test with P388 [2], -1.7 g in the test on P388 [18] and -0.2 g in the test with P388 [20]. In test [6], the K' is 0.00669 abs/time.
For the molecule `CC(C)NC(=O)OCc1c(-c2ccccc2)c(COC(=O)NC(C)C)n(C)c1-c1ccccc1`, the Weight difference is -3.8 g in the test on P388 [2]; -5.3 g in the test with P388 [24]; -3.5 g in test [28]; -3.7 g in the test with P388 [32]; -2.5 g in the test on M5076 [34]; -7.2 g in the test on Homo sapiens [38]. Also, in the test with P388 [20], the Weight difference was -4.5 g. Besides, the KE in the test with P388 [25] was 0.88; with P388 [5] it was 3.89; with P388 [8] it was “Toxic”; with P388 [35] it was “Toxic”; in the test with P388 [39], -0.19. Besides, in test [6], the K' is 0.00112 abs/time. In addition, the T/C is on record as 150% in the test on P388 [26]; 180% in test [29]; 139% in the test on M5076 [31]; 180% with P388 [15]; 134% with P388 [33]; -3% in the test on Homo sapiens [36]. Further, the TDS was 6 in the test on P388 [27]; 6 in the test on P388 [12]; 6 in the test with P388 [30]; 0 with P388 [37]; 5 in the test on P388 [40].
Consider `CC(C)NC(=O)OCc1c(-c2ccccc2)c(-c2ccccc2)n(C)c1COC(=O)NC(C)C`, for which the T/C in the test on P388 [1] is listed as 160%; in the test on Homo sapiens [41] it was 0%; in test [43] it was 301%; in the test on M5076 [44], 178%; with P388 [15], 142%; with P388 [23] it was 181%. For the same molecule, the KE was 2.06 in the test on P388 [21], 0.59 in the test on P388 [5] and 3.74 with P388 [22]. Further, the Weight difference with P388 [2] is given as -1.1 g; with M5076 [42], -2.8 g; in the test with Homo sapiens [45] it was -5.3 g; in test [46], -3.3 g; in the test with P388 [18], -2.4 g; with P388 [20], 1.5 g. Further, in test [6], the K' worked out at 0.00321 abs/time. The TDS in the test on P388 [11], in the test on P388 [12] and in the test with P388 [17] was 6 each time.
